STK33 kinase inh – inhibitors of purified STK33 kinase, primary screen, biochemical, ADP-Glo luminescence, homogeneous, cell-free; MBP phosphorylation; 320,000 tested, 0.073% active; Serine/threonine-protein kinase 33 (Homo sapiens), Q9BYT3; inhibition, % at 10 µM;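 active = inhibition at or above 25%, using the most active replicate where run in duplicate; inactive = inhibition below 25%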
Target sequence (Q9BYT3 whole entry, looked up): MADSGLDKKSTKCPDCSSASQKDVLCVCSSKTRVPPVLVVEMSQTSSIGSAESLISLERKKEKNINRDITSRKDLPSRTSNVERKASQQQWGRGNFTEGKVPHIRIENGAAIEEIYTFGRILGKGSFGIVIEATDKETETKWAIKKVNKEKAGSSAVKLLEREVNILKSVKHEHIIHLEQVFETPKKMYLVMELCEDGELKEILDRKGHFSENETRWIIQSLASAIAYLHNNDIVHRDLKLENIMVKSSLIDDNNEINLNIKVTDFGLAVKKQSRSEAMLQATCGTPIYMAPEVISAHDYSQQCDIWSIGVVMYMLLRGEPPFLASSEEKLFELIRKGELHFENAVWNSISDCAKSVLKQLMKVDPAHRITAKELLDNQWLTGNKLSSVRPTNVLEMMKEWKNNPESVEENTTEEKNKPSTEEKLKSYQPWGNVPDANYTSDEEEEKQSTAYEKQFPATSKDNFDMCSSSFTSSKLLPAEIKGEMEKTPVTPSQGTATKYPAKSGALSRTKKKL
Efflux pump mplx – inhibitors of Candida efflux pumps in yeast, primary screen, S. cerevisiae, Nile Red, multiplex | S. cerevisiae Candida pump triplex | inhibition, % at 10 µM | 330,000 tested, 0.44% active | AID 485275, 2010;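 active = plate passing quality check with inhibition over a set limit, or well fluorescence over plate mean plus 4 SD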;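 also: Nile Red retained in pooled yeast measured as flow cytometry median fluorescence; 0% = buffer negative control and 100% = Enniatin B positive control; higher means more Nile Red kept so more efflux inhibition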
GSK3beta inhib – human GSK3beta kinase inhibitors, primary screen, biochemical, cell-free homogeneous, HTS | 300,000 tested, 0.038% active | activity score (negative = inhibition), % at 10 µM | GST-GSK3beta kinase, ADP-Glo luminescence, 60 min; hits give low values;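 active = more than half of replicate wells score below -50%, meaning over 50% inhibition versus plate controls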;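 also: 0% = median DMSO wells and -100% = median GW8510 positive control wells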
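Test system: GST-tagged human GSK3beta kinase, cell-free; evaluation: activity score scaled between in-plate DMSO and GW8510 controls; measured by: ADP-Glo luminescence; incubation: 60 min reaction, RT; benchmarks: DMSO and 20 µM GW8510; reagent: peptide substrate plus 25 µM ATP (final); medium: Tris/MgCl2 kinase buffer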
PolyA inhibitor – polyadenylation inhibitors in yeast reporter cells, primary screen, luminescence, S. cerevisiae; activity score, % at 12 µM; 300,000 tested, 0.02% active; S. cerevisiae SKY197-pL101 polyadenylation reporter, beta-gal luminescence; efflux-impaired pdr1/pdr3 knockout yeast; score 100 = 6 SD above DMSO; AID 1875, 2009;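 active = lowest replicate activity score at least 50, where 100 means six control SD above control mean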;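 also: yeast exposed to compound for 9 h at 30 °C; higher score means more reporter readthrough which indicates perturbed polyadenylation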
GSK3A inh – blockers of GSK3A enzyme activity – biochemical, luminescence, cell-free homogeneous, HTS, primary screen. 320,000 tested, 0.1% active. GSK-3 alpha kinase, ADP-Glo luminescence, 60 min. inhibition, % at 10 µM. Glycogen synthase kinase-3 alpha (Homo sapiens), P49840. AID 2650, 2010;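 active = more than half of replicates show inhibition above 20%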;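 also: GST-tagged GSK-3 alpha with peptide substrate and 25 µM ATP; 0% = DMSO neutral wells and 100% = GW8510 positive control wells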
Cmpd fluor yeast – counter-screen for efflux pump inhibitors: compound fluorescence | shares compounds with Efflux pump mplx | S. cerevisiae AD/pABC3, flow cytometry | fluorescence ratio to DMSO, % at 10 µM | 1,700 tested, 4% active;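 active = fluorescence ratio to DMSO above its plate's cutoff, the plate mean ratio plus 5 SD, cut at about 210% in these data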;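 also: unstained yeast with no Nile Red so the signal is compound autofluorescence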
CaMdr1 efflux inh – inhibitors of Candida albicans Mdr1 efflux, confirmation, flow cytometry, singleplex, Cherry Pick1 set | AID 588518, 2011 | S. cerevisiae AD/CaMDR1, Nile Red efflux | inhibition, % at 10 µM | 1,700 tested, 1% active | shares compounds with Efflux pump mplx; in the data active = inhibition above about 26%;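 also: 0% = DMSO vehicle and 100% = reference inhibitor; higher means more Nile Red retained so more efflux inhibition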
CaCdr2 efflux inh – inhibitors of Candida albicans Cdr2 efflux pump, confirmation, S. cerevisiae AD/CaCDR2, flow cytometry, cherry pick 1, singleplex; Nile Red retention ratio vs DMSO, % at 10 µM; 1,700 tested, 4% active; Nile Red retention; AID 588520, 2011; shares compounds with Efflux pump mplx; in the data active = Nile Red retention ratio vs DMSO above about 190%;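 also: higher ratio means more blocking of Cdr2 efflux of the dye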
Cdr1 pump inh – inhibitors of Candida albicans Cdr1 efflux pump, confirmation, S. cerevisiae AD/CaCDR1, flow cytometry, cherry pick 1, singleplex; shares compounds with Efflux pump mplx; Nile Red efflux; inhibition, % at 10 µM; 1,700 tested, 1% active;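 active = inhibition above the screen-wide mean plus twice its standard deviation, cut at about 32% in these data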
Starred values were filed as active, the others as inactive; . = not tested or not shown. An excerpt weighted towards active compounds, which were near 0.6% of everything screened.

SMILES	STK33 kinase inh	Efflux pump mplx	GSK3beta inhib	PolyA inhibitor	GSK3A inh	Cmpd fluor yeast	CaMdr1 efflux inh	CaCdr2 efflux inh	Cdr1 pump inh
CC(C)CCOc1ccc(C(=O)N2CCN(c3ncccn3)CC2)cc1	3	3.5*	3	-4	-7	106	0	102	0
O=[N+]([O-])c1cccc(-c2nc3ccccc3s/c2=N/O)c1	1	0.7*	-5	-80	1	116	0	116	0
O=C(CSc1nc2ccc(Cl)cc2[nH]1)N1CCN(C(=O)c2ccco2)CC1	1	14*	1	17	3	101	0	89	0
Nc1ccc2c3c(cccc13)CC2	-3	1.8*	1	-3	0	122	0	121	0
Cc1ccc(C(C)(C)C)cc1S(=O)(=O)N1CCC(C(=O)N2CCN(c3ccc(O)cc3)CC2)CC1	2	0.8*	.	.	-3	117	0	118	0
Cc1ccc(C(=O)N2CCC3(CC2)Oc2ccc(Cl)cc2C(=O)C32CC(c3ccccc3)=NO2)s1 (stereo not drawn)	0	0	3	0	-4	94	0	91	0
Oc1c(N=NC(=S)Nc2ccccc2F)c2ccccc2n1Cc1ccccc1Cl	0	0	0	.	1	.	.	.	.
Cc1noc(C)c1COc1ccc(C(=O)N2CCC(C)CC2)cc1	0	0	.	.	-3	.	.	.	.
Cc1cc(C)cc(N(C(=O)Cn2nnc(-c3ccccc3)n2)C(C(=O)NC2CCCCC2)c2ccccn2)c1 (stereo not drawn)	-1	6.4*	-1	5	1	105	0	101	0
Cc1ccc2nc(-c3ccc(NC(=O)CCS(=O)(=O)c4ccccc4)cc3)sc2c1	0	0.5*	-3	12	-3	112	0	114	0
Cc1cc(C)nc(Nc2ccccc2F)n1	1	0	-2	-6	2	.	.	.	.
CCOc1ccc(S(=O)(=O)NN=C2CCN(C(C)=O)CC2)cc1	-2	0	-1	4	-3	.	.	.	.
O=C(NC(=S)N1CCCCC1)C12CC3CC(CC(C3)C1)C2	-1	0	-1	-16	-1	.	.	.	.
Cc1ccc(S(=O)(=O)N(C)C[C@H]2Oc3c(NC(=O)Nc4cccc5ccccc45)cccc3C(=O)N([C@@H](C)CO)C[C@@H]2C)cc1	.	1	.	.	.	109	1	110	2
Cc1nn(C)c(Sc2ccccc2N)c1[N+](=O)[O-]	1	0.9*	2	-8	7	105	0	106	0
CNS(=O)(=O)c1cc(-c2nnc(Nc3ccc(CC(N)=O)cc3)c3ccccc23)ccc1C	-1	0	-1	3	-4	.	.	.	.
O=C(CSc1ccccc1F)Nc1ccc(N2CCOCC2)cc1	3	0.8*	.	.	17	117	1	112	0
CCN1CCCC1CN(Cc1cc2ccc(C)c(C)c2[nH]c1=O)C(=O)Nc1ccccc1OC (stereo not drawn)	-1	0	0	-11	1	.	.	.	.
O=C(Cn1c2ccc(F)cc2c2nc3n(c(=O)c21)CCS3)Nc1ccccc1F	-2	0.4*	3	9	-4	480*	1	120	1
CC(C)(C)C(=O)Cn1ncc(NC2CC2)c(Br)c1=O	-7	0	2	5	-3	.	.	.	.
COc1cc(O)c(CC=C(C)C)c(O)c1C(=O)CCc1ccc(O)cc1	0	0	-6	8	-2	.	.	.	.
Cc1nnc(SCCn2c(N(C)Cc3ccccc3)nc3c2c(=O)n(C)c(=O)n3C)s1	0	0	4	-14	2	.	.	.	.
COc1ccc(C(=O)NC2CCCc3c2cnn3-c2ccccc2F)o1 (stereo not drawn)	-1	-1	4	32	-1	95	0	107	0
O=C1CC(c2ccco2)Sc2ccccc2N1 (stereo not drawn)	-2	0	0	8	5	100	0	112	0
COC(=O)c1c(NC(=O)CSc2nnc(Cn3nnc4ccccc43)n2C)sc(C)c1C	-2	0	3	1	-2	.	.	.	.
SMILES	STK33 kinase inh	Efflux pump mplx	GSK3beta inhib	PolyA inhibitor	GSK3A inh	Cmpd fluor yeast	CaMdr1 efflux inh	CaCdr2 efflux inh	Cdr1 pump inh
CC1CC(=O)N(CC(=O)Nc2ccc3c(c2)OCCO3)c2ccccc2S1 (stereo not drawn)	-1	0	-2	19	-3	531*	5	109	0
O=C1NC(=S)S/C1=C\c1ccc(SCc2ccccc2)o1	-1	4.5*	.	.	6	121	0	187*	0
CCN(CC)CCCNc1nc(N)c([N+](=O)[O-])c(NCCO)n1	1	0	-14	5	37	.	.	.	.
O=C1CN(S(=O)(=O)c2ccccc2C(F)(F)F)CCN1	-1	0	0	4	1	.	.	.	.
Cc1nc(COc2ccccc2Cl)sc1-c1ccnc(N)n1	7	0	-17	-38	3	.	.	.	.
Cc1ccc(C(=O)N2CCC3(CC2)Oc2ccc(Cl)cc2C(=O)C32CC(c3cccnc3)=NO2)s1 (stereo not drawn)	2	0	1	2	-2	111	0	127	0
Cc1ccc(C)c(C(=O)COC(=O)c2ccc(C)c(S(=O)(=O)N3CCOCC3)c2)c1	2	1.1*	.	.	17	87	0	95	0
CC(C)c1ccc(OCC(=O)NC2CCCC2)cc1	6	9.2*	-8	-4	0	113	0	110	0
CC(C)(C)c1csc(NC(=O)c2ccc(Cl)s2)n1	1	0	0	-11	-1	.	.	.	.
COc1ccc(-c2nn(-c3ccccc3)cc2C(=O)NC2CC2)cc1	0	0	.	.	-4	.	.	.	.
CC(=O)c1ccc(C(=O)NC2CC(C)(C)Cc3c2cnn3-c2ccccc2)cc1 (stereo not drawn)	0	0	2	28	0	.	.	.	.

From PubChem BioAssay
